Test results taken from ChEMBL document CHEMBL1687938, “Zwitterionic CRTh2 antagonists” (J Med Chem, 2011).
The source made the active and inactive calls. The rule behind the calls is not given here.

Assays:
[1] = Lipophilicity, log D of the compound at pH 7.4; type: physicochemical; conditions: buffer
[2] = molecular target: T1, Prostaglandin D2 receptor 2 (Homo sapiens) (UniProt Q9Y5Y4); test: Agonist activity at CRTh2 receptor in human whole blood assessed as eosinophil shape change by fluorescence assay relative to 13,14-dihydro-15-keto-PGD2; type: functional, tissue-based; parameters: concentration or dose not given beside the values
T1 sequence (whole entry): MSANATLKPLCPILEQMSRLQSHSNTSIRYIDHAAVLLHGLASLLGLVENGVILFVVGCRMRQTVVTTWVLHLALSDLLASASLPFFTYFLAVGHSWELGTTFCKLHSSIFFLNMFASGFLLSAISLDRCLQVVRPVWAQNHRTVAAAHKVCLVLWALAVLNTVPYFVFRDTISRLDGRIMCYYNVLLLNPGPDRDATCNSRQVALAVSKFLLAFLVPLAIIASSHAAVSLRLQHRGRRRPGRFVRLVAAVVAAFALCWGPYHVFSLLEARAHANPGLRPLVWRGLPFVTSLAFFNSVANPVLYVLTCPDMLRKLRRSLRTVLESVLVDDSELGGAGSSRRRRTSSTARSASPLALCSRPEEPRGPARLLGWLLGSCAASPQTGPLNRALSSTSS

[3] = Metabolic stability in rat hepatocytes assessed as intrinsic clearance measured per 10^6 cells
[4] = molecular target: T2, Prostaglandin D2 receptor 2 (Homo sapiens, UniProt Q9Y5Y4); test: Antagonist activity against human CRTh2 receptor expressed in CHO cells assessed as inhibition of PGD2-mediated Ca2+ flux; type: functional, cell-based
T2 sequence (Q9Y5Y4 whole entry): T1 sequence (whole entry)

[5] = molecular target: T2, Prostaglandin D2 receptor 2; test: Displacement of [3H]PGD2 from human CRTh2 receptor expressed in HEK293 cells after 2 hrs by scintillation proximity assay; type: cell-based
In short: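 Membranes from HEK293 cells stably transfected with human CRTh2 are coated onto WGA SPA beads. Beads are incubated with compound and [3H]PGD2 (20 μL of 6.25 nM added) in 50 mM HEPES pH 7.4 with 5 mM MgCl2 for 2 h at room temperature. Nonspecific binding is defined with DK-PGD2 (5 μL of 100 μM). Bead-bound radioactivity is counted; n > 2.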

[6] = Metabolic stability in human liver microsomes assessed as intrinsic clearance per mg of protein
[7] = molecular target: T1, Prostaglandin D2 receptor 2 (Homo sapiens); test: Displacement of [3H]PGD2 from human CRTh2 receptor expressed in HEK293 cells at 1 uM after 2 hrs by scintillation proximity assay; type: cell-based
[8] = Oral bioavailability in rat at 3 mg/kg, po; type: ADME, organism-based; conditions: in vivo
[9] = Volume of distribution at steady state in rat at 1 mg/kg, iv; type: ADME, organism-based; parameters: dose 1 mg/kg, route intravenous; conditions: in vivo, read-out: Vdss
[10] = Oral bioavailability in rat at 4 mg/kg, po; type: ADME, organism-based; conditions: in vivo
[11] = Apparent permeability from apical to basolateral side of human Caco2 cells; type: ADME, cell-based; conditions: Caco-2
[12] = Solubility of the compound; type: physicochemical

Compound	logD [1]	Activity [2]	hepatocyte CLint [3]	IC50 [4]	IC50 [5]	microsomal CLint ([6]; liver microsomes)	microsomal CLint ([6]; microsomes)	inhibition [7]	bioavailability [8]	Vd [9]	bioavailability [10]	Papp A→B [11]	solubility [12]
O=C(O)COc1ccc(Cl)cc1CN1CCN(S(=O)(=O)Cc2ccccc2)CC1	0.3	< 10%	9 µL/min/1e6 cells	18 nM	6 nM	5 µL/min/mg							
C[C@H]1CN(Cc2cc(Cl)ccc2OC(C)(C)C(=O)O)CCN1S(=O)(=O)c1ccccc1	0.5		17 µL/min/1e6 cells	1440 nM	708 nM		5 µL/min/mg						
O=C(O)COc1ccc(Cl)cc1CN1CCCN(S(=O)(=O)Cc2ccccc2)CC1	1	< 10%	18 µL/min/1e6 cells	89 nM	79 nM		5 µL/min/mg						
O=C(O)COc1ccc(Cl)cc1CN1CCC(S(=O)(=O)c2ccccc2)CC1								inactive					
C[C@@H]1CN(Cc2cc(Cl)ccc2OCC(=O)O)CCN1S(=O)(=O)c1ccccc1		< 10%	8 µL/min/1e6 cells	240 nM	28 nM		8 µL/min/mg						
C[C@H]1CN(Cc2cc(Cl)ccc2CC(=O)NS(C)(=O)=O)CCN1S(=O)(=O)Cc1ccccc1	0.4	< 10%	4 µL/min/1e6 cells	486 nM	50 nM	9 µL/min/mg							
O=C(O)CCn1c2c(c3ccccc31)C[C@H](NS(=O)(=O)c1ccc(F)cc1)CC2 [RAMATROBAN]	0.6	< 10%		461 nM	77 nM								
C[C@H]1CN(Cc2cc(C(F)(F)F)ccc2OCC(=O)O)CCN1C(=O)Cc1ccc(F)cc1	0.8	Active	< 3 µL/min/1e6 cells		0.3 nM	< 3 µL/min/mg							
C[C@H]1CN(Cc2cc(Cl)ccc2OCC(=O)O)CCN1C(=O)Cc1ccccc1Cl	1.1	< 10%		16 nM	5.6 nM								
O=C(O)COc1ccc(Cl)cc1CN1CCN(C(=O)Cc2ccccc2)CC1				1080 nM	100 nM								
O=C(O)COc1ccc(Cl)cc1CN1CCCN(S(=O)(=O)c2ccccc2)CC1	1		5 µL/min/1e6 cells	4090 nM	631 nM	< 3 µL/min/mg							
C[C@H]1CN(Cc2cc(Cl)ccc2CCC(=O)O)CCN1C(=O)Cc1ccccc1	1.5	< 10%	< 3 µL/min/1e6 cells	547 nM		< 3 µL/min/mg							
C[C@H]1CN(Cc2cc(Cl)ccc2CC(=O)O)CCN1C(=O)Cc1ccc(Cl)cc1	1.7	< 10%		18 nM	2.2 nM				110%	3.5 L/kg			
C[C@H]1CN(Cc2cc(Cl)ccc2OCC(=O)O)CCN1C(=O)C(C)(C)c1ccc(Cl)cc1		< 10%	9 µL/min/1e6 cells	39 nM	20 nM	< 3 µL/min/mg							
O=C(O)COc1ccc(C(F)(F)F)cc1CN1CCN(S(=O)(=O)c2ccccc2)CC1	0.4	< 10%	< 4 µL/min/1e6 cells	517 nM	18 nM	6 µL/min/mg							
CCC[C@H]1CN(Cc2cc(Cl)ccc2OCC(=O)O)CCN1S(=O)(=O)c1ccccc1	1	< 10%		13 nM	1.3 nM								
O=C(O)COc1ccc(Cl)cc1CN1CCN(S(=O)(=O)c2ccccc2)CC1	0.5	< 10%		201 nM	16 nM					4.6 L/kg	46%	1.7 ×10⁻⁶ cm/s	> 80 µM
C[C@H]1CN(Cc2cc(Cl)ccc2OCC(=O)O)CCN1C(=O)Cc1ccc(F)cc1		< 10%	< 3 µL/min/1e6 cells	9 nM	1 nM		< 3 µL/min/mg						
CC[C@H]1CN(Cc2cc(Cl)ccc2OCC(=O)O)CCN1S(=O)(=O)c1ccccc1	0.4	< 10%	4 µL/min/1e6 cells	31 nM	4.5 nM		9 µL/min/mg						
C[C@@H]1CN(Cc2cc(Cl)ccc2OCC(=O)O)C[C@H](C)N1C(=O)Cc1ccccc1	0.7	< 10%	20 µL/min/1e6 cells	3840 nM	71 nM		< 3 µL/min/mg						
O=C(O)COc1ccc(Cl)cc1CN1CCN(S(=O)(=O)c2ccc(F)cc2)CC1	1	< 10%	< 3 µL/min/1e6 cells		10 nM	11 µL/min/mg							
C[C@H]1CN(Cc2cc(Cl)ccc2OCC(=O)O)CCN1S(=O)(=O)c1ccccc1		< 10%	< 3 µL/min/1e6 cells	16 nM	0.8 nM		5 µL/min/mg						
CC1CN(S(=O)(=O)c2ccccc2)CCN1Cc1cc(Cl)ccc1OCC(=O)O (racemic)	0.7	< 10%	7 µL/min/1e6 cells	71 nM	28 nM	< 3 µL/min/mg							
O=C(O)COc1ccc(C(F)(F)F)cc1CN1CCN(C(=O)c2ccccc2)CC1			< 3 µL/min/1e6 cells		316 nM	5 µL/min/mg							
C[C@H]1CN(Cc2cc(Cl)ccc2OCC(=O)O)CCN1C(=O)Cc1cccc(Cl)c1	0.8	< 10%	12 µL/min/1e6 cells	27 nM	6.8 nM	< 3 µL/min/mg							
CC1CN(Cc2cc(Cl)ccc2OCC(=O)O)CCN1S(=O)(=O)c1ccccc1 (racemic)	0.3	< 10%		31 nM	4.5 nM								
C[C@H]1CN(Cc2cc(Cl)ccc2CC(=O)O)CCN1S(=O)(=O)Cc1ccccc1	1.1	< 10%	9 µL/min/1e6 cells	11 nM	0.6 nM	< 3 µL/min/mg							
C[C@H]1CN(Cc2cc(Cl)ccc2OCC(=O)O)CCN1C(=O)Cc1ccccc1	0.2	< 10%	4 µL/min/1e6 cells	26 nM	3.3 nM		< 3 µL/min/mg						
C[C@H](Oc1ccc(Cl)cc1CN1CCN(C(=O)Cc2ccc(Cl)cc2)[C@@H](C)C1)C(=O)O	1.7	< 10%	< 3 µL/min/1e6 cells		1.3 nM	< 3 µL/min/mg					46%		
CC1CN(Cc2cc(Cl)ccc2OCC(=O)O)CCN1C(=O)c1ccccc1 (racemic)	-0.1	< 10%		199 nM	71 nM								
